Among the data in ChEMBL document CHEMBL1128741, “Synthesis and biological evaluation of 5-fluoro-2'-deoxyuridine phosphoramidate analogs” (J Med Chem, 1995) are LC99 and IC50 values, retold here.

A value given as a limit tells only on which side of the number the result lay.

Series [1] concerns B16. Kind of series: In vitro cytotoxicity (LC99) was measured against B16 Melanoma cells. The series is classed as cell-based. The note with it: mouse. The procedure, abridged:
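B16 melanoma cells in exponential growth, (2–3) × 10⁶ in 10 mL serum-free MEM, exposed to drug for 2 h, then washed and resuspended in MEM + 10% FBS. Plated at 50–50 000 cells/plate, grown 8 d at 37 °C. Colonies stained with crystal violet and counted. LC99 (2-log drop in colony formation) taken from log-linear part of log surviving fraction vs concentration.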

Series [2] concerns L1210. The series is described as follows: In vitro growth inhibition of L1210 cells 2 hours after administration of compound. The series is classed as functional, cell-based. To be noted: Mus musculus, L1210, 2 h. The procedure, abridged: (§1)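 Exponentially growing L1210 cells at (3–6) × 10⁴/mL in Fischer's medium with 10% horse serum, glutamine and antibiotic-antimycotic. Drug exposure lasted the stated time (2, 8, 24 or 48 h). Cells were then spun down and resuspended in drug-free medium. Coulter counts were taken 48 h after the start of treatment and expressed as percent of control. IC50 is given in μM.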

The subject of series [3] is L1210. The series is described as follows: In vitro growth inhibition of L1210 cells 24 hours after administration of compound. The series is classed as functional, cell-based. The note with it: Mus musculus, L1210, 24 h. In a few lines: as §1
In series [4] the test system is L1210. The series is described as follows: In vitro growth inhibition of L1210 cells 48 hours after administration of compound. The series is classed as functional, cell-based. The note with it: Mus musculus, L1210, 48 h. The procedure, abridged:
as §1

For series [5], the system named is L1210. The series is described as follows: In vitro growth inhibition of L1210 cells 8 hours after administration of compound. The note with it: Mus musculus, L1210, 8 h. The series is classed as functional, cell-based. The procedure, abridged: as §1

For the molecule `CC1CC(C)(C)NC(CCOP(=O)(OC[C@H]2O[C@@H](n3cc(F)c(=O)[nH]c3=O)C[C@@H]2O)N2CCCCC2)O1` (stereo partly specified), the LC99 in series [1] amounted to 650 µM. Also, the half-maximal inhibitory concentration (IC50) (commonly the concentration that inhibits the measured activity by half) in series [2] was determined as 750 nM; in series [3], 24 nM; in series [4] it was 8 nM; in series [5], 260 nM.

For `Cc1cn([C@H]2C[C@H](O)[C@@H](COP(=O)(OCCC3NC(C)(C)CC(C)O3)N(CCBr)CCBr)O2)c(=O)[nH]c1=O` (stereo partly specified), in series [1], the LC99 turned out to be 120 µM.

Take `CC1CC(C)(C)NC(CCOP(=O)(OC[C@H]2O[C@@H](n3ccc(=O)[nH]c3=O)C[C@@H]2O)N(CCBr)CCBr)O1` (stereo partly specified): in series [1], the LC99 was determined as 155 µM.

`CC1CC(C)(C)NC(CCOP(=O)(OC[C@H]2O[C@@H](n3cc(F)c(=O)[nH]c3=O)C[C@@H]2O)N(CCBr)CCBr)O1` (stereo partly specified): the LC99 in series [1] stood at 100 µM.

Take `CC1CC(C)(C)NC(CCOP(=O)(OC[C@H]2O[C@@H](n3cc(F)c(=O)[nH]c3=O)C[C@@H]2O)N(C)CCBr)O1` (stereo partly specified): the LC99 in series [1] was found to be 101 µM. The IC50 in series [2] turned out to be 120 nM; in series [3], 18 nM; in series [4], 2.5 nM; in series [5], 50 nM.

In series [1], `CC1CC(C)(C)NC(CCOP(=O)(OC[C@H]2O[C@@H](n3cc(F)c(=O)[nH]c3=O)C[C@@H]2O)N(C)CCCl)O1` (stereo partly specified) displayed an LC99 of 375 µM. Besides, the IC50 in series [2] amounted to 300 nM; in series [3], 25 nM; in series [4], 3.5 nM; in series [5] it was 160 nM.

In turn, `Cc1cn([C@H]2C[C@H](O)[C@@H](COP(=O)(OCCC3NC(C)(C)CC(C)O3)N(C)CCBr)O2)c(=O)[nH]c1=O` (stereo partly specified) yielded an LC99 in series [1] of 165 µM. The IC50 in series [2] stood at 13000 nM; in series [3], 7000 nM; in series [4] it was 590 nM; in series [5], 10500 nM.

Take `CC1CC(C)(C)NC(CCOP(=O)(OC[C@H]2O[C@@H](n3cc(F)c(=O)[nH]c3=O)C[C@@H]2O)N2CCOCC2)O1` (stereo partly specified): the IC50 in series [2] came to 15000 nM; in series [3], 900 nM; in series [4], 150 nM; in series [5] it was 5000 nM.

Take `Cc1ccc(S(=O)(=O)OCCN(C)P(=O)(OCCC2NC(C)(C)CC(C)O2)OC[C@H]2O[C@@H](n3cc(F)c(=O)[nH]c3=O)C[C@@H]2O)cc1` (stereo partly specified): the LC99 in series [1] was 141 µM. Further, the IC50 in series [2] is 160 nM; in series [3], 19 nM; in series [4] it was 2.5 nM; in series [5], 60 nM.

On to `CC1CC(C)(C)NC(CCOP(=O)(OC[C@H]2O[C@@H](n3ccc(=O)[nH]c3=O)C[C@@H]2O)N(C)CCCl)O1` (stereo partly specified), for which the IC50 is 40000 nM in series [2], 6000 nM in series [3], 550 nM in series [4] and 16500 nM in series [5].

Take `CC1CC(C)(C)NC(CCOP(=O)(OC[C@H]2O[C@@H](n3ccc(=O)[nH]c3=O)C[C@@H]2O)N(C)CCBr)O1` (stereo partly specified): the LC99 in series [1] is 319 µM. Besides, the IC50 came out at 20000 nM in series [2], 1300 nM in series [3], 430 nM in series [4] and 8200 nM in series [5].

Regarding `CC1CC(C)(C)NC(CCOP(=O)(OC[C@H]2O[C@@H](n3cc(F)c(=O)[nH]c3=O)C[C@@H]2O)N(C)CCI)O1` (stereo partly specified), the LC99 in series [1] is 95 µM. Besides, the 50% inhibitory concentration (IC50) in series [2] worked out at 190 nM; in series [3] it was 6 nM; in series [4], 2 nM; in series [5], 75 nM.

Regarding `O=c1[nH]cc(F)c(=O)[nH]1` [FLUOROURACIL], the LC99 in series [1] was > 2000 µM. For the same molecule, the IC50 came out at 2200 nM in series [2], 220 nM in series [3], 120 nM in series [4] and 630 nM in series [5].
